Many of the other results were omitted from the sample, so hits are more common in it than they were.
LANA-nucl inh = inhibitors of KSHV LANA binding to nucleosomes | actives 0.3% (n = 51,000) | AID 720717 | FITC-LANA1-23 / chicken nucleosome fluorescence polarization; active compounds read low | z-score (no concentration beside the values);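 active = both repeat wells score below -2 in polarization z-score versus plate sample wells, excluding overly bright wells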
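System – purified chicken nucleosomes with FITC-labelled LANA N-terminal peptide (1-23) · Amount – 240 nM purified chicken nucleosomes (480 nM peptide binding sites), final · Also added – 50 nM FITC-LANA1-23 probe · Medium – TEN-BT buffer, pH 7.5 · Incubation – compound with peptide–nucleosome mix 10–45 min at room temperature · Detection – fluorescence polarization, ex 480 nm, em 535 nm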
BasE inh = inhibitors of Acinetobacter baumannii siderophore enzyme BasE; purified BasE, fluorescence polarization binding displacement; AID 485350; inhibition, % (test concentration not listed); actives 0.1% (n = 84,000); in the data active = inhibition above about 25%, passing the limit was not always enough;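 note: 0% = negative plate control signal and 100% = positive plate control signal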
Starred values were filed as active, the others as inactive; . = not tested or not shown; ! = not active in a repeat.

SMILES | LANA-nucl inh | BasE inh
Cc1ccc2c(c1)-c1c(cnn1CC(=O)Nc1ccc(S(=O)(=O)N3CCCCC3)cc1)CO2 | 0.12 | 0
CC(=O)Nc1ccc(-c2nc3cc(C)ccc3o2)cc1 | -0.91 | 0
CCCCn1c(=O)[nH]c(=O)c2c1nc(-c1ccc(-c3ccc(Cl)cc3)o1)n2C | . | 2
CC(C)NC(=O)C1CCCN1C(=O)Nc1ccccc1 (stereo not drawn) | 1.7 | -4
N#CC(C(=O)Nc1ccccc1)=C1Nc2ccccc2N1 | . | 31*
CC1CN/C(=C/C(=O)/C=C/c2ccccc2)C(=O)N1 (stereo not drawn) | . | 4
C=CCOc1cccc(/C=C2/C(=O)NC(=S)N2C(C)=O)c1 | -0.64 | 1
CCNCc1cccs1 | . | -2
Cc1ccc(C)c(OCCC(=O)NCc2ccc3c(c2)OCO3)c1 | . | 2
N#Cc1ccccc1Cn1cc(C=C2C(=O)NC(=O)NC2=O)c2ccccc21 | -3.6* | 5
CCN1CCC(N(Cc2ccco2)C(=O)Nc2ccccc2C(F)(F)F)CC1 | 0.4 | 1
CCN(CC)C(=O)Cn1cc(/C=C2\C(=O)NC(=O)N(CC)C2=O)c2ccccc21 | -2.7* | 1
Cc1csc(C(C#N)C(=O)CSc2cc(C)c3ccccc3n2)n1 (stereo not drawn) | . | 2
C1CCCN(c2nc3nonc3nc2N2CCCCCC2)CC1 | -0.2 | 0
CCOC(=O)c1cc2c(=O)n3ccccc3nc2n(CC2CCCO2)c1=NC(C)=O (stereo not drawn) | 0.76 | -4
O=C(NN1C(=O)/C(=C\C=C\c2ccco2)SC1=S)c1ccccc1O | 1.6 | 21
CC(Sc1nnc(C2CCCCC2)n1N)C(=O)NC(N)=O (stereo not drawn) | . | -1
CC(C)N1CC=C2C(C1)C(c1ccccc1Cl)C(C#N)=C(N)C2(C#N)C#N (stereo not drawn) | -2.3* | 26*
CCOC(=O)N1CCN(S(=O)(=O)N2CCCC(C(=O)NCCC(C)C)C2)CC1 (stereo not drawn) | -0.25 | 1
CCOC(=O)c1c(CSc2nnc(Cc3csc(C)n3)o2)nc2ccccc2c1C | . | -1
CN(C)c1ccc2c3c(cccc13)C(=O)N(c1nc3ccccc3n1C)C2=O | -0.97 | 0
Cc1cc(N2CCCC2)ccc1/C=C/C1=CCN(C)CC1 | -4.1* | -8
Cc1ccc(NC(=O)/C(C#N)=N/Nc2ccc(C(=O)O)cc2)c(C)c1 | . | 4
O=c1c2ccccc2ncn1CCOc1ccc(Br)cc1 | . | 1
CCCCSC1=C(C#N)C(=O)NC(c2ccc(OC)cc2)S1 (stereo not drawn) | -0.36 | 4
SMILES | LANA-nucl inh | BasE inh
Cc1cc(/C=C/C(=O)O)c(C)n1-c1ccccc1 | . | 0
O=C1CCCC2=C1Sc1ccccc1N2 | -2.7* | 13
CN(C)c1ccc(C(=C2C=CC(=[N+](C)C)C=C2)c2ccc(N(C)C)cc2)cc1 | -4.1*! | 2
COc1ccc(CSC2=C(C#N)C(=O)NC3(CCCCC3)S2)cc1 | . | 39*
C[N+]1(C2CCC3CCC2C3O)CCCCC1 (stereo not drawn) | . | 2
c1cnc2c(c1)NC1(CCCCC1)N2 | -3.6* | 29
COc1ccccc1Cn1c(=O)c2ccccc2n2c(SCC(=O)N3CCOCC3)nnc12 | . | -1
N#C/C(=C\c1ccc(-c2cccc(Cl)c2)o1)C(N)=O | -0.34 | -4
CC(=O)N/N=C/c1ccccc1 | 0.031 | 3
CC(C)(C)C(=O)NCc1ccc(C(=O)CSc2nnc(-c3cccs3)n2C2CC2)s1 | . | 1
C(=N\NC1=NCCCCC1)/c1ccc2c(c1)OCO2 | . | 2
CCCCn1cnc2cc(NCc3ccncc3)ccc21 | -0.39 | 13
COC(=O)c1cc(COC(=O)c2ccc3ncsc3c2)oc1C | . | 0
O=c1ccc(-c2ccccc2)nn1Cc1ccncc1 | -1.3 | 77*
Oc1cc(O)cc(/C=C/c2ccc(O)c(O)c2)c1 | -0.39 | 86*
COc1ccc(-c2csc(-n3[nH]c(C)c(C(c4ccc(Cl)cc4)C(C#N)C(N)=O)c3=O)n2)cc1 (stereo not drawn) | -0.008 | 35*
CCNC(=S)N1CCN(S(=O)(=O)c2ccc(Cl)cc2)CC1 | -2.2* | 3
O=c1c(-c2ccc(Oc3ccccc3)cc2)[n+]([O-])c2ccccc2n1O | 0.26 | 0
N=c1c2c(F)cccc2ncn1NC(=O)c1ccncc1 | 0.082 | 2
Cc1ccc(NC(=O)c2cc3c(=O)n(Cc4ccco4)ccc3nc2C)cc1 | -0.43 | -2
O=c1[nH]c2c(s1)C1c3ccccc3OC3CCCC(S2)C31 (stereo not drawn) | -9.8* | 8
Cc1ccc(NC(=O)NC2CC(C)(C)NC(C)(C)C2)cc1 | -0.29 | 2
COc1cccc(NC(=O)CSc2ncccn2)c1 | -0.7 | 1
COc1ccc2oc(=O)cc(CN3CCCc4ccccc43)c2c1 | 0.57 | 0
Cc1ccc(S(=O)(=O)N(CCC(N)=O)c2ccccc2)cc1 | . | -1
SMILES | LANA-nucl inh | BasE inh
CC(=O)N(C(C)=O)N1C(=O)c2cccc3c(N4CCOCC4)ccc(c23)C1=O | . | 17
O=C(Cc1ccccc1)OCc1nnc(-c2ccccc2)o1 | 0.18 | -3
CCOC(=O)c1cc2c(=O)n3ccccc3nc2n(C2CCCCC2)c1=NC(=O)c1cccnc1 | -2.6* | 2
OCCN(CCO)c1nc(N2CCCCC2)c2nc(N(CCO)CCO)nc(N3CCCCC3)c2n1 | -2.3*! | 36*!
CCOC(=O)c1ccccc1NC(=O)/C(C#N)=C/c1ccc(-c2ccc(Cl)cc2)o1 | -4.3* | 10
O=C(Nn1cnc2c(cnn2-c2ccccc2)c1=O)c1ccccc1 | -2.1* | 0
Cc1occc1-c1nnc(SCC(=O)NCc2ccc3c(c2)OCO3)n1CC(C)C | -1.1 | 1
COc1cc(/C=C/C(=O)OCC(=O)Nc2cccc(F)c2)ccc1O | . | 1
CC(C)C(C(=O)O)N1C(=O)/C(=C/C=C/c2ccco2)SC1=S (stereo not drawn) | 0.004 | 24
CCN(CC1COc2ccccc2O1)C(=O)C1CCN(C(=O)c2ccccc2C)CC1 (stereo not drawn) | . | 1
COC(=O)c1sc2nc3c(c(C(F)(F)F)c2c1N)CN(C(C)=O)CC3 | -8.1* | 31
CCOc1ccc(I)cc1C#N | -1.3 | 3
CC1=CC(C)=NC2Nc3c(C)cc(C)cc3C(=N)C12 (stereo not drawn) | -2.2* | 5
Cc1cc(NCCNc2ccccc2)c2ccc3ccccc3c2n1 | . | -13
CCN1/C(=C(\C#N)c2nc(C#N)c(C#N)nc2N2CCOCC2)Nc2ccccc21 | -3.2* | 1
CN(C)c1ccc(C2=CC=CC(=C3C=CC(=[N+](C)C)C=C3)O2)cc1 | . | 8
Oc1ccc(/C=N/NC(=S)Nc2ccc(Cl)cc2Cl)c(O)c1O | . | 34*
CC(C)CCSc1nc(-c2cccs2)ccc1C#N | 0.44 | 0
N#Cc1ncc(C(F)(F)F)cc1OCc1ccccc1Cl | -0.7 | .
Cc1cccc(OCC(N)=O)c1 | . | 22
COC(=O)c1cc2oc3ccccc3c2n1CC(=O)Nc1ccc(F)cc1F | -0.66 | 2
CC1CCCC(NC(=O)NC(=O)CN2C(=O)C3CC=CCC3C2=O)C1C (stereo not drawn) | . | 1
Cc1ccc(N2C(=O)NC(c3ccccc3)(C(F)(F)F)C2=O)nc1 (stereo not drawn) | -2.3* | 2
Clc1ccc(-c2nn(-c3ccccc3)cc2C=NCc2ccco2)cc1 | . | 0
